From ChEMBL document CHEMBL2424628, “Discovery of potent and selective nonsteroidal indazolyl amide glucocorticoid receptor agonists” (Bioorg Med Chem Lett, 2013)

Experiments:
Glucocorticoid receptor [1] = target: T1, Glucocorticoid receptor (Homo sapiens, UniProt P04150); test: Binding affinity to glucocorticoid receptor (unknown origin) by fluorescence polarization assay
T1 sequence (P04150 whole entry): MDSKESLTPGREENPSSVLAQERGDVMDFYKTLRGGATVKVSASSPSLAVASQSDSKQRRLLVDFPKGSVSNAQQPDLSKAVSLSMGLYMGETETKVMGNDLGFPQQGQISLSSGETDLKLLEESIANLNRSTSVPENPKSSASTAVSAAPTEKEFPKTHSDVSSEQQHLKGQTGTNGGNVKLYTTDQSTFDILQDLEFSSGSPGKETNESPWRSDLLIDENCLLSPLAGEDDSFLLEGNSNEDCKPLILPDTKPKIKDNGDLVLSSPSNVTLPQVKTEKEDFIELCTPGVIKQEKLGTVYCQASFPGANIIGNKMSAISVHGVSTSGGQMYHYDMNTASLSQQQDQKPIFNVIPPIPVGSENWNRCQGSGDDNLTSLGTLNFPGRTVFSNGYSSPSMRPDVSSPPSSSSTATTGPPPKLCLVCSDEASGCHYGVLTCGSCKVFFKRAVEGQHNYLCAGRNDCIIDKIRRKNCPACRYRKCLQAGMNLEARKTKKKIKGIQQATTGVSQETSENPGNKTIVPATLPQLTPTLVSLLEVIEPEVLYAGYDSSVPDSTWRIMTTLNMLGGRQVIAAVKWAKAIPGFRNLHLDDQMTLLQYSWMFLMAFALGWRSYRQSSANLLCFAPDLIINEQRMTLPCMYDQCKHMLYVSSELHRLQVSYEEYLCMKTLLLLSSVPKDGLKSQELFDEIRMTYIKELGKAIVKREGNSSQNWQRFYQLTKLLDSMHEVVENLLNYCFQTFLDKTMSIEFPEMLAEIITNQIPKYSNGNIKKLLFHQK

Glucocorticoid receptor [2] = target: T1, Glucocorticoid receptor; test: Agonist activity at glucocorticoid receptor in human A549 cells assessed as inhibition of PMA-induced AP-1 activation by luciferase reporter gene assay; format: cell-based
[3] = target: T2, Glucocorticoid receptor (Homo sapiens) (UniProt P04150); test: Transactivation of glucocorticoid receptor ligand binding domain (unknown origin) transfected in human HeLa cells assessed as activation of NP-1 by GAL4 luciferase reporter gene assay relative to dexamethasone; format: cell-based
T2 sequence (whole entry): T1 sequence (P04150 whole entry)
Method in brief: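 HeLa line (NP-1) stably transfected with a GR ligand binding domain chimera in a GAL4 luciferase reporter system, run in agonist mode. Direct GR-LBD activation read as increased luciferase activity. Means of two or more experiments in triplicate.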

Glucocorticoid receptor [4] = target: T1, Glucocorticoid receptor; test: Agonist activity at glucocorticoid receptor in human A549 cells assessed as inhibition of IL-1beta-induced NF-kappaB dependent E-selectin activation by luciferase reporter gene assay; format: cell-based
Glucocorticoid receptor [5] = target: T1, Glucocorticoid receptor; test: Transactivation of glucocorticoid receptor ligand binding domain (unknown origin) transfected in human HeLa cells assessed as activation of NP-1 by GAL4 luciferase reporter gene assay; format: cell-based
[6] = target: T2, Glucocorticoid receptor (Homo sapiens); test: Agonist activity at glucocorticoid receptor in human A549 cells assessed as inhibition of IL-1beta-induced NF-kappaB dependent E-selectin activation by luciferase reporter gene assay relative to dexamethasone; format: cell-based
[7] = target: T2, Glucocorticoid receptor (Homo sapiens); test: Agonist activity at glucocorticoid receptor in human A549 cells assessed as inhibition of PMA-induced AP-1 activation by luciferase reporter gene assay relative to dexamethasone; format: cell-based
Method in brief: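 A549 lung epithelial cells stably carrying a luciferase reporter with 5 copies of the AP-1 response element; AP-1 induced with PMA (15 ng/ml). Compound inhibition of induction read as decreased luciferase. […] Means of two or more experiments in triplicate.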

Ki (Glucocorticoid receptor [1])	EC50 (Glucocorticoid receptor [2])	Efficacy [3]	EC50 (Glucocorticoid receptor [4])	EC50 (Glucocorticoid receptor [5])	Efficacy [6]	Efficacy [7]	SMILES
0.0019 µM	0.106 µM	< 30%	0.078 µM	> 10 µM	56%	56%	CC(C)(C(=O)Nc1nncs1)C(c1ccccc1)c1ccc2c(cnn2-c2ccncc2)c1 (racemic)
0.0027 µM	0.024 µM	41%	0.015 µM	0.208 µM	77%	79%	CC(C)(C(=O)Nc1nncs1)[C@@H](c1ccccc1)c1ccc2[nH]ncc2c1
–	0.023 µM	55%	0.01 µM	0.256 µM	84%	96%	CC(C)(C(=O)Nc1nncs1)C(c1ccccc1)c1ccc2c(cnn2-c2ccc(Cl)cc2)c1 (racemic)
0.0057 µM	0.045 µM	66%	0.049 µM	0.132 µM	87%	96%	CC(C)CCn1ncc2cc(C(c3ccccc3)C(C)(C)C(=O)Nc3nncs3)ccc21 (racemic)
–	0.087 µM	–	–	–	–	62%	CCC(c1ccc2c(cnn2-c2ccc(F)cc2)c1)C(C)(C)C(=O)Nc1nccs1 (racemic)
0.006 µM	0.0014 µM	94%	0.0005 µM	0.0076 µM	97%	92%	CC(C)(C(=O)Nc1nccs1)[C@@H](c1ccccc1)c1ccc2c(cnn2-c2ccc(F)cc2)c1
–	0.271 µM	< 30%	> 5 µM	> 10 µM	< 30%	69%	CC(C)(C(=O)Nc1nncs1)C(c1ccccc1)c1ccc2c(cnn2-c2ccc(O)cc2)c1 (racemic)
–	–	122%	–	–	–	106%	CC(C(=O)Nc1nncs1)[C@@H](c1ccccc1)c1ccc2c(cnn2-c2ccc(F)cc2)c1 (single isomer, unassigned; diastereomer 3)
–	0.141 µM	–	–	–	–	56%	Cc1nnc(NC(=O)C(C)(C)C(c2ccccc2)c2ccc3c(cnn3-c3ccc(F)cc3)c2)s1 (racemic)
–	0.127 µM	–	–	–	–	62%	CC(C)(C(=O)Nc1nncs1)C(c1ccccc1)c1ccc2c(cnn2-c2ccccn2)c1 (racemic)
0.011 µM	0.017 µM	–	–	–	–	73%	CC(C)(C(=O)Nn1nccn1)C(c1ccccc1)c1ccc2c(cnn2-c2ccc(F)cc2)c1 (racemic)
0.018 µM	0.066 µM	–	–	–	–	55%	CC(C)(C(=O)Nc1nccs1)C(c1ccc2c(cnn2-c2ccc(F)cc2)c1)C1CCCCC1 (racemic)
–	1.2 µM	< 30%	–	> 10 µM	–	< 30%	COc1cccc(-n2ncc3cc(C(c4ccccc4)C(C)(C)C(=O)Nc4nncs4)ccc32)c1 (racemic)
–	0.956 µM	–	–	–	–	< 30%	CC(C)(C(=O)Nc1nncs1)C(c1ccccc1)c1ccc2c(cnn2-c2ccc(Br)cc2)c1 (racemic)
–	–	–	–	–	–	60%	CC(C)(C(=O)Nc1nccs1)C(c1ccncc1)c1ccc2c(cnn2-c2ccc(F)cc2)c1 (racemic)
–	4.32 µM	–	–	–	–	36%	CC(C)(Cc1ccc2c(cnn2-c2ccc(F)cc2)c1)C(=O)Nc1nncs1
0.013 µM	0.617 µM	< 30%	> 5 µM	> 10 µM	< 30%	35%	CC(C)(C(=O)Nc1nncs1)[C@H](c1ccccc1)c1ccc2[nH]ncc2c1
0.018 µM	0.023 µM	–	–	–	–	81%	CC(C)(C(=O)Nc1nncs1)C(c1ccccc1)c1ccc2c(cnn2-c2ccc(F)cc2)c1 (racemic)
–	–	100%	–	–	–	89%	CC(C(=O)Nc1nncs1)C(c1ccccc1)c1ccc2c(cnn2-c2ccc(F)cc2)c1 (single isomer, unassigned; diastereomer 4)
0.046 µM	> 10 µM	–	–	–	–	< 30%	CC(C)(C(=O)Nc1nncs1)C(c1ccccc1)c1ccc2c(cnn2CCc2ccccc2)c1 (racemic)
–	–	–	–	–	–	42%	CC(C(=O)Nc1nncs1)C(c1ccccc1)c1ccc2c(cnn2-c2ccc(F)cc2)c1 (single isomer, unassigned; diastereomer 1)

Ki (Glucocorticoid receptor [1])	EC50 (Glucocorticoid receptor [2])	Efficacy [3]	EC50 (Glucocorticoid receptor [4])	EC50 (Glucocorticoid receptor [5])	Efficacy [6]	Efficacy [7]	SMILES
0.015 µM	0.0041 µM	–	–	–	–	79%	CC(C)(C(=O)Nc1nccs1)C(c1ccccc1)c1ccc2c(cnn2-c2ccc(F)cc2)c1 (racemic)
–	0.073 µM	–	–	–	–	68%	CC(C)(C(=O)Nc1ccsc1)C(c1ccccc1)c1ccc2c(cnn2-c2ccc(F)cc2)c1 (racemic)
–	1.93 µM	–	–	–	–	62%	CC(C)(C(=O)Nc1nncs1)C(c1ccccc1)c1ccc2c(cnn2Cc2ccccc2)c1 (racemic)
0.0079 µM	0.4 µM	59%	0.058 µM	0.435 µM	81%	56%	CC(C)(C(=O)Nc1nccs1)[C@H](c1ccccc1)c1ccc2c(cnn2-c2ccc(F)cc2)c1
–	–	–	–	–	–	74%	Cc1csc(NC(=O)C(C)(C)C(c2ccccc2)c2ccc3c(cnn3-c3ccc(F)cc3)c2)n1 (racemic)
0.0009 µM	0.019 µM	57%	0.019 µM	0.132 µM	77%	74%	CC(C)(C(=O)Nc1nncs1)[C@@H](c1ccccc1)c1ccc2c(cnn2-c2cccnc2)c1
–	–	–	–	–	–	60%	CC(C)CC(c1ccc2c(cnn2-c2ccc(F)cc2)c1)C(C)(C)C(=O)Nc1nncs1 (racemic)
–	–	< 30%	–	–	44%	82%	CC(C)n1ncc2cc(C(c3ccccc3)C(C)(C)C(=O)Nc3nncs3)ccc21 (racemic)
0.017 µM	1.02 µM	–	–	–	–	45%	CC(C)(C(=O)Nc1nncs1)C(c1ccccc1)c1ccc2c(cnn2CCCO)c1 (racemic)
–	0.55 µM	–	1.05 µM	–	27%	32%	CC(C)(C(=O)Nc1nncs1)C(c1ccccc1)c1ccc2c(cnn2CCO)c1 (racemic)
–	0.056 µM	< 30%	0.143 µM	> 10 µM	62%	76%	COc1ccc(-n2ncc3cc(C(c4ccccc4)C(C)(C)C(=O)Nc4nncs4)ccc32)cc1 (racemic)
–	0.02 µM	–	–	–	–	73%	CC(C)(C(=O)Nc1nncs1)C(c1ccccc1)c1ccc2c(cnn2-c2ccccc2)c1 (racemic)
–	0.082 µM	–	–	–	–	47%	CC(C)(C(=O)Nc1nccs1)C(c1ccc2c(cnn2-c2ccc(F)cc2)c1)C1CCCC1 (racemic)
–	0.114 µM	< 30%	1.82 µM	> 10 µM	77%	76%	CC(C)Cn1ncc2cc(C(c3ccccc3)C(C)(C)C(=O)Nc3nncs3)ccc21 (racemic)
–	0.049 µM	–	–	–	–	48%	Cc1cnc(NC(=O)C(C)(C)C(c2ccccc2)c2ccc3c(cnn3-c3ccc(F)cc3)c2)s1 (racemic)
0.004 µM	0.349 µM	–	0.185 µM	> 10 µM	35%	58%	CC(C)(C(=O)Nc1nncs1)[C@H](c1ccccc1)c1ccc2c(cnn2-c2cccnc2)c1
0.017 µM	> 10 µM	–	–	–	–	–	CC(C)(C(=O)Nn1ncnn1)C(c1ccccc1)c1ccc2c(cnn2-c2ccc(F)cc2)c1 (racemic)
–	–	60%	–	–	86%	85%	CC(C)(C(=O)Nc1nncs1)C(c1ccccc1)c1ccc2c(cnn2C2CCCCCC2)c1 (racemic)
–	0.705 µM	–	–	–	–	37%	CC(C)(C(=O)Nc1nncs1)C(Cc1ccccc1)c1ccc2c(cnn2-c2ccc(F)cc2)c1 (racemic)
–	–	76%	–	–	–	103%	CC(C(=O)Nc1nncs1)[C@@H](c1ccccc1)c1ccc2c(cnn2-c2ccc(F)cc2)c1 (single isomer, unassigned; diastereomer 2)
–	0.081 µM	–	–	–	–	29%	CC(C)C(c1ccc2c(cnn2-c2ccc(F)cc2)c1)C(C)(C)C(=O)Nc1nncs1 (racemic)
